Published values collected from several papers.
Protocols differ between the studies behind these lines.
Target: Ephrin type-B receptor 2 (EPHB2, Homo sapiens, UniProt P29323)
One construct used (P29323 19-1055): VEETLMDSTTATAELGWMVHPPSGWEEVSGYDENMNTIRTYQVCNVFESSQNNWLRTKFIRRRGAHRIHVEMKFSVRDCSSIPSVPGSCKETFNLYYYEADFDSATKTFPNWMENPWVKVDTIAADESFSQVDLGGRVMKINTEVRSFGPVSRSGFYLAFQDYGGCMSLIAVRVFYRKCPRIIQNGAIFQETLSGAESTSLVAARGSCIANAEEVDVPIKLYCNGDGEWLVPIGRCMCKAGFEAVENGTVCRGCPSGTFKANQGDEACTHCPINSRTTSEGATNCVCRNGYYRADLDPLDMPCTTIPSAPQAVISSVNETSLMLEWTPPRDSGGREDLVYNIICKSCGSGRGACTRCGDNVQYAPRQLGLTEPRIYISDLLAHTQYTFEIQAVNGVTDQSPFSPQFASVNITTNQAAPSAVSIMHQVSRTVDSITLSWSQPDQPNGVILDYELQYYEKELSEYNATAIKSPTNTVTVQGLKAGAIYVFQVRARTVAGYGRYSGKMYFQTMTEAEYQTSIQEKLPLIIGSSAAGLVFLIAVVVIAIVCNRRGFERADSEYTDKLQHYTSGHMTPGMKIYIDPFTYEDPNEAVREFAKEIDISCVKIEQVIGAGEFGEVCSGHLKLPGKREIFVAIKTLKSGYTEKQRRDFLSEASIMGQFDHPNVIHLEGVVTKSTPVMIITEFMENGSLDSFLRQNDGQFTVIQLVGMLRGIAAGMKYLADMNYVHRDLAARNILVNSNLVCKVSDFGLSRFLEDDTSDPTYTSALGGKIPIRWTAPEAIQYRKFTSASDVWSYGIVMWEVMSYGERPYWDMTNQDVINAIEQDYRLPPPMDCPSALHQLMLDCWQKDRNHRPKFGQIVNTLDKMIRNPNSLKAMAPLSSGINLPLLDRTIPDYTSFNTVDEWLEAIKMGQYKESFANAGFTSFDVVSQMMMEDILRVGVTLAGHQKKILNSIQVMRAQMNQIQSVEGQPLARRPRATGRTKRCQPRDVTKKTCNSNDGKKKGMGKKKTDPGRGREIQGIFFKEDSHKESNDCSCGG

C[C@H]1CC[C@H](n2c3cnccc3c3cnc(Nc4ccc5c(n4)CCN(C(=O)CO)C5)nc32)CC1
remaining binding (cell-free assay, competition with immobilised ligand; 1 µM): 100%

Cc1cc(O)c(-c2ccc([C@@H](C)CN(C)C)cc2)c2c1[nH]c(=O)c1sccc12
inhibition (cell-free assay, inhibitor; 0.1 µM): 0.144%

CC(C)S(=O)(=O)c1ccc2nccc(Nc3ccc4sc(C5CCCC5)nc4c3)c2c1
activity vs control (enzyme activity, inhibitor; 1 µM): 109%

CO[C@@H]1[C@H](N(C)C(=O)c2ccccc2)C[C@H]2O[C@]1(C)n1c3ccccc3c3c4c(c5c6ccccc6n2c5c31)C(=O)NC4
inhibition (enzyme activity, inhibitor; 1 µM): 0%

Cc1ccc(NC(=O)c2ccnc(C(F)(F)F)c2)cc1-c1cc(OCCO)nc(N2CCOCC2)c1
remaining binding (binding, competition with immobilised ligand; 1 µM): 85%

C1=C/COCc2cc(ccc2OCCN2CCCC2)Nc2nccc(n2)-c2cccc(c2)COC/1
remaining binding (binding; 0.1 µM): 88%

CCCCC(=O)Nc1ccc(-c2ccc3ncn(CCC)c(=O)c3c2)cn1
remaining binding (binding, competition with immobilised ligand; 0.5 µM): 100%

CC#CC(=O)N1CCC[C@H]1c1nc(-c2ccc(C(=O)Nc3ccccn3)cc2)c2c(N)nccn12
inhibition (enzyme activity, inhibitor; 1 µM): 6%
